According to ChEMBL document CHEMBL2331283, “Anti-inflammatory sesquiterpene derivatives from the leaves of Tripterygium wilfordii” (J Nat Prod, 2013):

Columns and labels:
[1] = system: Bel-7402; assay: Cytotoxicity against human Bel7402 cells by MTT assay; format: functional, cell-based
Method in brief: (§1)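 MTT cytotoxicity assay on five human carcinoma lines: A549 (lung), Bel-7402 (liver), BGC-823 (stomach), HCT-8 (colon) and A2780 (ovarian). The assay was run following a published procedure. The read-out is an IC50.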

[2] = system: A549; assay: Cytotoxicity against human A549 cells by MTT assay; format: functional, cell-based; method in brief: as §1
[3] = system: A2780; assay: Cytotoxicity against human A2780 cells by MTT assay; format: functional, cell-based; method in brief: as §1
[4] = system: BGC-823; assay: Cytotoxicity against human BGC823 cells by MTT assay; format: functional, cell-based; method in brief: as §1
[5] = system: HCT-8; assay: Cytotoxicity against human HCT8 cells by MTT assay; format: functional, cell-based; method in brief: as §1
[6] = system: RAW264.7; assay: Inhibition of LPS-induced nitric oxide production in mouse RAW264.7 cells at 5 uM; format: functional

Structure (SMILES)	IC50 [1] [µM]	IC50 [2] [µM]	IC50 [3] [µM]	IC50 [4] [µM]	IC50 [5] [µM]	inhibition at 5 µM [6] [%]
CC(=O)O[C@@H]1[C@@H]2[C@@H](O)[C@@]34O[C@@]2(C)COC(=O)c2cnccc2C(C)C(C)(O)C(=O)O[C@@H]([C@H](OC(C)=O)[C@H](OC(C)=O)[C@@]3(COC(=O)c2ccoc2)[C@@H]1OC(C)=O)[C@]4(C)O (some centres not stated) [HYPOGLAUNINE E]	> 1	> 1	> 1	> 1	> 1	–
C/C=C(\C)C(=O)O[C@H]1[C@H](OC(C)=O)[C@@H]2[C@@H](OC(=O)c3cccnc3)[C@@]3(OC2(C)C)[C@@]1(COC(C)=O)[C@@H](OC(C)=O)CC[C@]3(C)O (relative stereo)	> 1	> 1	> 1	> 1	> 1	–
CC(=O)OC[C@@]12[C@@H](OC(=O)c3ccoc3)CC[C@](C)(O)[C@]13OC(C)(C)[C@H]([C@@H](OC(C)=O)[C@H]2OC(=O)c1ccoc1)[C@H]3O (relative stereo) [TRIPTERSININ I]	> 1	> 1	> 1	> 1	> 1	45.5
CC(=O)OC[C@]12[C@H](OC(C)=O)[C@H](OC(C)=O)[C@@H]3[C@@H](OC(C)=O)[C@@]14O[C@@]3(C)COC(=O)c1cnccc1C(C)C(C)C(=O)O[C@@H]([C@H](O)[C@@H]2OC(C)=O)[C@]4(C)O (some centres not stated) [WILFORDININE A]	> 1	> 1	> 1	> 1	> 1	59
CC(=O)OC[C@]12[C@H](OC(C)=O)[C@H](OC(C)=O)[C@@H]3[C@@H](OC(C)=O)[C@@]14O[C@@]3(C)COC(=O)c1cnccc1C(C)C(C)C(=O)O[C@@H]([C@H](OC(C)=O)[C@@H]2OC(C)=O)[C@]4(C)O (some centres not stated) [PERITASSIN A]	> 1	> 1	> 1	> 1	> 1	48.2
CC(=O)OC[C@@]12[C@@H](OC(C)=O)CC[C@](C)(O)[C@]13OC(C)(C)[C@H]([C@@H](O)[C@H]2OC(=O)c1ccoc1)[C@H]3OC(=O)c1ccoc1 (relative stereo) [TRIPTERSININ J]	> 1	> 1	> 1	> 1	> 1	–
CC(=O)OC[C@@]12[C@@H](OC(C)=O)CC[C@](C)(O)[C@]13OC(C)(C)[C@H]([C@@H](OC(=O)c1cccnc1)[C@H]2OC(=O)c1ccoc1)[C@H]3OC(C)=O (relative stereo) [TRIPTERSININ G]	> 1	> 1	> 1	> 1	> 1	–
CC(=O)OC[C@@]12[C@@H](OC(=O)/C=C\c3ccccc3)CC[C@](C)(O)[C@]13OC(C)(C)[C@H](C(=O)[C@H]2OC(=O)c1cccnc1)[C@H]3O (relative stereo) [TRIPTERSININ B]	> 1	> 1	> 1	> 1	> 1	–
CC(=O)OC[C@]12[C@@H](OC(C)=O)[C@H](OC(C)=O)[C@@H]3[C@@H](OC(C)=O)[C@@]14O[C@@]3(C)COC(=O)c1cnccc1CCC(C)C(=O)O[C@@H]([C@H](OC(C)=O)[C@@H]2OC(C)=O)[C@]4(C)O (some centres not stated) [WILFORDININE E]	> 1	> 1	> 1	> 1	> 1	–
CC(=O)OC[C@@]12[C@@H](OC(=O)/C=C\c3ccccc3)CC[C@](C)(O)[C@]13OC(C)(C)[C@H]([C@@H](OC(C)=O)[C@H]2OC(=O)c1cccnc1)[C@H]3OC(C)=O (relative stereo) [TRIPTERSININ E]	> 1	> 1	> 1	> 1	> 1	–
CC(=O)OC[C@@]12[C@@H](OC(=O)/C=C\c3ccccc3)CC[C@](C)(O)[C@]13OC(C)(C)[C@H]([C@@H](OC(C)=O)[C@H]2OC(=O)c1cccnc1)[C@H]3O (relative stereo) [TRIPTERSININ D]	> 1	> 1	> 1	> 1	> 1	–
CC(=O)OC[C@]12[C@H](OC(C)=O)[C@H](OC(C)=O)[C@@H]3[C@@H](OC(C)=O)[C@@]14O[C@@]3(C)COC(=O)c1cccnc1CCC(C)C(=O)O[C@@H]([C@H](OC(C)=O)[C@@H]2OC(C)=O)[C@]4(C)O (some centres not stated) [EUONINE]	> 1	> 1	> 1	> 1	> 1	54.7
CC(=O)OC[C@@]12[C@@H](OC(=O)c3ccoc3)CC[C@](C)(O)[C@]13OC(C)(C)[C@H]([C@@H](OC(=O)c1cccnc1)[C@H]2OC(=O)c1ccoc1)[C@H]3OC(C)=O (relative stereo) [TRIPTERSININ H]	> 1	> 1	> 1	> 1	> 1	–
CC(=O)OC[C@@]12[C@@H](OC(=O)/C=C/c3ccccc3)CC[C@](C)(O)[C@]13OC(C)(C)[C@H](C(=O)[C@H]2OC(=O)c1cccnc1)[C@H]3O (relative stereo) [TRIPTERSININ A]	> 1	> 1	> 1	> 1	> 1	47.3
C[C@@H]1C[C@H]2[C@@H]3CCC4=CC(=O)C=C[C@]4(C)[C@@]3(F)[C@@H](O)C[C@]2(C)[C@@]1(O)C(=O)CO [DEXAMETHASONE]	–	–	–	–	–	70.4
CC(=O)OC[C@]12[C@H](OC(C)=O)[C@H](OC(C)=O)[C@@H]3[C@@H](OC(C)=O)[C@@]14O[C@@]3(C)COC(=O)c1cccnc1C(C)C(C)C(=O)O[C@@H]([C@H](OC(C)=O)[C@@H]2OC(C)=O)[C@]4(C)O (some centres not stated) [EUONYMINE]	> 1	> 1	> 1	> 1	> 1	–
CC(=O)OC[C@@]12[C@@H](OC(C)=O)CC[C@](C)(O)[C@]13OC(C)(C)[C@H]([C@@H](OC(C)=O)[C@H]2OC(=O)c1ccoc1)[C@H]3OC(=O)c1cccnc1 (relative stereo) [TRIPTERSININ F]	> 1	> 1	> 1	> 1	> 1	–
CC(=O)OC[C@]12[C@H](OC(C)=O)[C@H](OC(C)=O)[C@@H]3[C@@H](OC(C)=O)[C@@]14O[C@@]3(C)COC(=O)c1cccnc1CCC(C)(O)C(=O)O[C@@H]([C@H](OC(=O)c1ccco1)[C@@H]2OC(C)=O)[C@]4(C)O (some centres not stated) [WILFORTRINE]	> 1	> 1	> 1	> 1	> 1	–
CC(=O)OC[C@@]12[C@@H](OC(=O)/C=C/c3ccccc3)CC[C@](C)(O)[C@]13OC(C)(C)[C@H]([C@@H](OC(C)=O)[C@H]2OC(=O)c1cccnc1)[C@H]3O (relative stereo) [TRIPTERSININ C]	> 1	> 1	> 1	> 1	> 1	–
CC(=O)O[C@@H]1[C@@H]2[C@@H](OC(C)=O)[C@@]34O[C@@]2(C)COC(=O)c2cnccc2C(C)C(C)(O)C(=O)O[C@@H]([C@H](OC(C)=O)[C@H](OC(C)=O)[C@@]3(COC(=O)c2ccco2)[C@@H]1OC(C)=O)[C@]4(C)O (some centres not stated) [HYPOGLAUNINE A]	> 1	> 1	> 1	> 1	> 1	–
CC(=O)OC[C@@]12[C@@H](OC(=O)c3ccoc3)CC[C@](C)(O)[C@]13OC(C)(C)[C@H]([C@@H](OC(C)=O)[C@H]2OC(=O)c1ccoc1)[C@H]3OC(C)=O (relative stereo) [TRIPTERSININ K]	> 1	> 1	> 1	> 1	> 1	49.9
